# According to ChEMBL document CHEMBL4689842, “EUbOPEN Chemogenomics Library wave 1” (2021):
# Tested on: U2OS
# Experiment: Multiplex assay against U2OS
# Type: toxicity, cell-based
# Settings: human
# In short: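 Per cents of healthy-nucleus cells form the tubulin, mitochondrial-mass and membrane-permeability phenotype values. Live cells were stained at seeding with Hoechst33342, BioTracker Green Microtubule Cytoskeleton Dye, MitoTracker Red and Annexin V Alexa Fluor 680. After compound addition they were imaged on a CQ1 microscope at 37°C and 5% CO2, and CellPathfinder machine-learning gating split them into Hoechst high-intensity objects or normal cells, normal cells into healthy, pyknosed or fragmented nuclei, and pyknosed cells into mitotic or apoptotic.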
# [1] = 12 h, 1 µM, compound concentration 1 uM, replicate 1
# [2] = 12 h, 1 µM, compound concentration 1 uM, replicate 2
# [3] = 12 h, 10 µM, compound concentration 10 uM, replicate 1
# [4] = 12 h, 10 µM, compound concentration 10 uM, replicate 2
# [5] = 24 h, 1 µM, compound concentration 1 uM, replicate 1
# [6] = 24 h, 1 µM, compound concentration 1 uM, replicate 2
# [7] = 24 h, 10 µM, compound concentration 10 uM, replicate 1
# [8] = 24 h, 10 µM, compound concentration 10 uM, replicate 2
# [9] = 48 h, 1 µM, compound concentration 1 uM, replicate 1
# [10] = 48 h, 1 µM, compound concentration 1 uM, replicate 2
# [11] = 48 h, 10 µM, compound concentration 10 uM, replicate 1
# [12] = 48 h, 10 µM, compound concentration 10 uM, replicate 2
smiles,measurement,setting,value
CC(C)NC(=O)N1CC[C@H](NC2=Nc3cc(F)ccc3N(CC(F)F)c3ccc(Cl)cc32)C1,Population Apoptotic (%),[1],50%
same,Population Fragmented Nuclei (%),[1],11%
same,Population Healthy Nuclei (%),[1],75%
same,Population Hoechst High Intensity Objects (%),[1],7%
same,Population Membrane Permeable-Phenotype (%),[1],7%
same,Population Mitochondria Different-Phenotype (%),[1],8%
same,Population Mitotic Cells (%),[1],50%
same,Population Normal (%),[1],92%
same,Population Pyknosed Nuclei (%),[1],13%
same,Population Tubulin-Different-Phenotype (%),[1],19%
same,Total Cell Count,[1],469
same,Population Apoptotic (%),[2],33%
same,Population Fragmented Nuclei (%),[2],5%
same,Population Healthy Nuclei (%),[2],89%
same,Population Hoechst High Intensity Objects (%),[2],9%
same,Population Membrane Permeable-Phenotype (%),[2],4%
same,Population Mitochondria Different-Phenotype (%),[2],18%
same,Population Mitotic Cells (%),[2],66%
same,Population Normal (%),[2],90%
same,Population Pyknosed Nuclei (%),[2],5%
same,Population Tubulin-Different-Phenotype (%),[2],14%
same,Total Cell Count,[2],293
same,Population Apoptotic (%),[3],47%
same,Population Fragmented Nuclei (%),[3],11%
same,Population Healthy Nuclei (%),[3],72%
same,Population Hoechst High Intensity Objects (%),[3],11%
same,Population Membrane Permeable-Phenotype (%),[3],4%
same,Population Mitochondria Different-Phenotype (%),[3],52%
same,Population Mitotic Cells (%),[3],52%
same,Population Normal (%),[3],88%
same,Population Pyknosed Nuclei (%),[3],15%
same,Population Tubulin-Different-Phenotype (%),[3],89%
same,Total Cell Count,[3],96
same,Population Apoptotic (%),[4],0%
same,Population Fragmented Nuclei (%),[4],6%
same,Population Healthy Nuclei (%),[4],81%
same,Population Hoechst High Intensity Objects (%),[4],13%
same,Population Membrane Permeable-Phenotype (%),[4],13%
same,Population Mitochondria Different-Phenotype (%),[4],63%
same,Population Mitotic Cells (%),[4],100%
same,Population Normal (%),[4],86%
same,Population Pyknosed Nuclei (%),[4],11%
same,Population Tubulin-Different-Phenotype (%),[4],58%
same,Total Cell Count,[4],62
same,Population Apoptotic (%),[5],53%
same,Population Fragmented Nuclei (%),[5],9%
same,Population Healthy Nuclei (%),[5],78%
same,Population Hoechst High Intensity Objects (%),[5],6%
same,Population Membrane Permeable-Phenotype (%),[5],10%
same,Population Mitochondria Different-Phenotype (%),[5],28%
same,Population Mitotic Cells (%),[5],46%
same,Population Normal (%),[5],93%
same,Population Pyknosed Nuclei (%),[5],12%
same,Population Tubulin-Different-Phenotype (%),[5],21%
same,Total Cell Count,[5],453
same,Population Apoptotic (%),[6],50%
same,Population Fragmented Nuclei (%),[6],5%
same,Population Healthy Nuclei (%),[6],88%
same,Population Membrane Permeable-Phenotype (%),[6],6%
same,Population Mitochondria Different-Phenotype (%),[6],19%
same,Population Mitotic Cells (%),[6],50%
same,Population Pyknosed Nuclei (%),[6],5%
same,Population Tubulin-Different-Phenotype (%),[6],9%
same,Total Cell Count,[6],281
same,Population Apoptotic (%),[7],56%
same,Population Fragmented Nuclei (%),[7],14%
same,Population Healthy Nuclei (%),[7],61%
same,Population Hoechst High Intensity Objects (%),[7],6%
same,Population Membrane Permeable-Phenotype (%),[7],15%
same,Population Mitochondria Different-Phenotype (%),[7],61%
same,Population Mitotic Cells (%),[7],43%
same,Population Normal (%),[7],93%
same,Population Pyknosed Nuclei (%),[7],23%
same,Population Tubulin-Different-Phenotype (%),[7],79%
same,Total Cell Count,[7],112
same,Population Apoptotic (%),[8],83%
same,Population Fragmented Nuclei (%),[8],13%
same,Population Healthy Nuclei (%),[8],73%
same,Population Hoechst High Intensity Objects (%),[8],10%
same,Population Membrane Permeable-Phenotype (%),[8],6%
same,Population Mitochondria Different-Phenotype (%),[8],57%
same,Population Mitotic Cells (%),[8],16%
same,Population Normal (%),[8],90%
same,Population Pyknosed Nuclei (%),[8],13%
same,Population Tubulin-Different-Phenotype (%),[8],51%
same,Total Cell Count,[8],75
same,Population Apoptotic (%),[9],52%
same,Population Fragmented Nuclei (%),[9],10%
same,Population Healthy Nuclei (%),[9],77%
same,Population Membrane Permeable-Phenotype (%),[9],3%
same,Population Mitochondria Different-Phenotype (%),[9],23%
same,Population Mitotic Cells (%),[9],47%
same,Population Pyknosed Nuclei (%),[9],11%
same,Population Tubulin-Different-Phenotype (%),[9],23%
same,Total Cell Count,[9],499
same,Population Apoptotic (%),[10],25%
same,Population Fragmented Nuclei (%),[10],4%
same,Population Healthy Nuclei (%),[10],87%
same,Population Hoechst High Intensity Objects (%),[10],6%
same,Population Membrane Permeable-Phenotype (%),[10],10%
same,Population Mitochondria Different-Phenotype (%),[10],26%
same,Population Mitotic Cells (%),[10],75%
same,Population Normal (%),[10],93%
same,Population Pyknosed Nuclei (%),[10],7%
same,Population Tubulin-Different-Phenotype (%),[10],22%
same,Total Cell Count,[10],259
same,Population Apoptotic (%),[11],82%
same,Population Fragmented Nuclei (%),[11],23%
same,Population Healthy Nuclei (%),[11],47%
same,Population Hoechst High Intensity Objects (%),[11],6%
same,Population Membrane Permeable-Phenotype (%),[11],20%
same,Population Mitochondria Different-Phenotype (%),[11],44%
same,Population Mitotic Cells (%),[11],17%
same,Population Normal (%),[11],93%
same,Population Pyknosed Nuclei (%),[11],29%
same,Population Tubulin-Different-Phenotype (%),[11],76%
same,Total Cell Count,[11],160
same,Population Apoptotic (%),[12],69%
same,Population Fragmented Nuclei (%),[12],13%
same,Population Healthy Nuclei (%),[12],60%
same,Population Hoechst High Intensity Objects (%),[12],13%
same,Population Membrane Permeable-Phenotype (%),[12],41%
same,Population Mitochondria Different-Phenotype (%),[12],61%
same,Population Mitotic Cells (%),[12],30%
same,Population Normal (%),[12],86%
same,Population Pyknosed Nuclei (%),[12],25%
same,Population Tubulin-Different-Phenotype (%),[12],58%
same,Total Cell Count,[12],115
